26 molecules from ChEMBL document CHEMBL4613235, “A scaffold replacement approach towards new sirtuin 2 inhibitors” (Bioorg Med Chem, 2020) can be followed below.

For assay [1], the target named is T1, NAD-dependent protein deacetylase sirtuin-1 (Homo sapiens) (UniProt Q96EB6).
T1 sequence (whole entry): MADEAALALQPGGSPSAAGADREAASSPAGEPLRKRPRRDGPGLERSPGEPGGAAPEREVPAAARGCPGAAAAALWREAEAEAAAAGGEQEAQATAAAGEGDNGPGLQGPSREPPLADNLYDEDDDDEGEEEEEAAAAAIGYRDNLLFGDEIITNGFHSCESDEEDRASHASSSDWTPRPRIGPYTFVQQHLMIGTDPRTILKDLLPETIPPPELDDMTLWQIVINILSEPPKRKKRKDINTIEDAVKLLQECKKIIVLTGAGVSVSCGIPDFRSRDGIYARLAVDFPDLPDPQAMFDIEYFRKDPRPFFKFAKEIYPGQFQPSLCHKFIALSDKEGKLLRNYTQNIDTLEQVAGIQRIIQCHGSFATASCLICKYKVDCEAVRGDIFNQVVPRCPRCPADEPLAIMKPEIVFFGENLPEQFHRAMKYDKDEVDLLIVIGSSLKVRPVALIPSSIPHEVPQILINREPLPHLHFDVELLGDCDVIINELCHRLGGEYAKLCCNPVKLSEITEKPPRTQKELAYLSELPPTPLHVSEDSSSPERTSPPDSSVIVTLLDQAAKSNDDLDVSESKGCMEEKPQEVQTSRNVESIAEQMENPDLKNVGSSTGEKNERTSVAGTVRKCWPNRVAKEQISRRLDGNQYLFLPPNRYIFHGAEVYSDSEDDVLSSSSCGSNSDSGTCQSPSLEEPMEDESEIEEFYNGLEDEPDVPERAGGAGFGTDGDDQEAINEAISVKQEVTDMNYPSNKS
Nature of the assay: Inhibition of recombinant GST-tagged human SIRT1 at 200 uM using FLUOR DE LYS SIRT1 as substrate preincubated with substrate for 5 mins followed by enzyme addition and measured after 1 hr in presence of NAD+ by fluorescence based assay relative to control. The method in brief:
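Fluor de Lys assay using GST-SIRT1 produced in-house and acetylated peptide substrate KI177 at 0.7 Km, with NAD+ at 0.9 Km in SIRT assay buffer. Buffer, substrate, NAD+ and compound in DMSO were preincubated 5 min at room temp, then enzyme was added and run 1 h at 37 °C. Developer plus nicotinamide was added for 45 min at 37 °C. Read at ex 370/em 460 nm. SD, n = 3.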

In assay [2] the target is T2, NAD-dependent protein deacetylase sirtuin-2 (Homo sapiens) (UniProt Q8IXJ6).
T2 sequence (whole entry): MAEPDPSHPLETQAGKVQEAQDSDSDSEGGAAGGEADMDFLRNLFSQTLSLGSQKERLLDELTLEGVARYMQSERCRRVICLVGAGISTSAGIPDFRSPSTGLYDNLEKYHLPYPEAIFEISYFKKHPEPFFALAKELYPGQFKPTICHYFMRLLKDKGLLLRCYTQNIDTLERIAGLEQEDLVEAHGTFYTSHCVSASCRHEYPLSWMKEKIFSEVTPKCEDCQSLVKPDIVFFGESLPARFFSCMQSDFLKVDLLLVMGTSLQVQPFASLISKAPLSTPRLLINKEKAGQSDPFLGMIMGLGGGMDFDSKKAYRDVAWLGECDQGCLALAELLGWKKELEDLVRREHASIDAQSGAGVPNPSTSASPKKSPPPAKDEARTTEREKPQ
Nature of the assay: Inhibition of recombinant GST-tagged human SIRT2 expressed in Escherichia coli at 200 uM using FLUOR DE LYS SIRT2 as substrate preincubated with substrate for 5 mins followed by enzyme addition and measured after 1 hr in presence of NAD+ by fluorescence based assay relative to control. The method in brief:
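Fluor de Lys assay using GST-SIRT2 produced in-house and acetylated peptide substrate KI179 at 0.7 Km, with NAD+ at 0.9 Km in SIRT assay buffer. Buffer, substrate, NAD+ and compound in DMSO were preincubated 5 min at room temp; enzyme started the 1 h, 37 °C reaction. Developer with nicotinamide was added for 45 min at 37 °C; fluorescence read at ex 370/em 460 nm. SD, n = 3.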

In assay [3] the target is T3, NAD-dependent protein deacetylase sirtuin-3, mitochondrial (Homo sapiens) (UniProt Q9NTG7).
T3 sequence (whole entry): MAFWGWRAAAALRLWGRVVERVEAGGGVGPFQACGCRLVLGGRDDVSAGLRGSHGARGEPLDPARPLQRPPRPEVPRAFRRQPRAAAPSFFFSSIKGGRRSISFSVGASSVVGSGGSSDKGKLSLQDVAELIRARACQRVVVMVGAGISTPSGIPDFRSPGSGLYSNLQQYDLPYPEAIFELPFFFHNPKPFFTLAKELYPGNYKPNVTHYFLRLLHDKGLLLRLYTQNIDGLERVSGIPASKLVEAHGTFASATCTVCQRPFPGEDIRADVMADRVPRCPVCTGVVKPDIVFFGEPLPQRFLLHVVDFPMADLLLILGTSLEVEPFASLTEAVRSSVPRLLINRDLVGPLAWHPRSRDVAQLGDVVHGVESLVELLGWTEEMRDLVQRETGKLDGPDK
In words: Inhibition of recombinant N-terminal His-tagged human sirtuin 3 (102 to 399 residues) expressed in Escherichia coli at 200 uM using fluor de lys SIRT2 as substrate preincubated with substrate for 5 mins followed by enzyme addition and measured after 1 hr in presence of NAD+ by fluorescence based assay relative to control. The method in brief: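 Purchased recombinant His-SIRT3 was used with Fluor de Lys acetylated peptide substrate KI179 at 0.7 Km and NAD+ at 0.9 Km in SIRT assay buffer. Compound in DMSO was preincubated 5 min at room temp with buffer, substrate and NAD+; enzyme addition began the 1 h, 37 °C reaction. Developer with nicotinamide followed for 45 min at 37 °C; ex 370/em 460 nm read-out. SD, n = 3.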

Molecules are shown by their SMILES.

What is called inhibition is the percentage by which the read-out fell short of the control. Regarding `CCOC(=O)CCCN1C(=O)c2ccccc2S1(=O)=O`, the inhibition came out at 8.7% in assay [1], 13% in assay [2] and 7.2% in assay [3]. For the molecule `O=C1CCC(=O)N1CCN1C(=O)c2ccc(Br)cc2S1(=O)=O`, in assay [2], the inhibition turned out to be 13%. Turning to `O=c1ccc2cc(CCC3Nc4c(Br)cc(Br)cc4S(=O)(=O)N3)ccc2[nH]1` (centres undefined), the figures for the inhibition in assay [1], in assay [2] and in assay [3] were 25%, 74% and 28%, respectively. Take `CCCCCN1C(=O)c2ccccc2S1(=O)=O`: the inhibition in assay [2] came out at 34%. Turning to `O=c1cc(Cc2ccccc2)[nH]c2c(Br)cc(Cl)cc12`, the inhibition was found to be 7.6% in assay [1], 58% in assay [2] and 41% in assay [3]. In the same order, the values of `O=C1c2ccc(Br)cc2S(=O)(=O)N1CCc1ccccc1` are 3.8%, 4.7% and 1.6%.

On to `O=S1(=O)NC(CCc2ccccc2)=Cc2ccccc21`, for which the inhibition in assay [2] was determined as 15%.

Regarding `CCCCCN1C(=O)c2ccc(Br)cc2S1(=O)=O`, the inhibition in assay [2] turned out to be 6.9%.

`O=S1(=O)NC(CCc2cccc(Br)c2)Nc2c(Br)cc(Br)cc21` (centres undefined): the results for the inhibition in assay [1], in assay [2] and in assay [3] were 9.7%, 59% and 9.9%, respectively. As to `O=S1(=O)NC(CCc2ccccc2)Nc2c(Br)cc(Br)cc21` (centres undefined), the inhibition in assay [1] stood at 4.6%; in assay [2], 47%; in assay [3] it was 54%. Taken in the same sequence, the figures for `O=C1c2ccccc2S(=O)(=O)N1CCCc1cccnc1` were 17%, 12% and 14%. Take `COC(=O)CCCCc1cc(=O)c2cc(Cl)cc(Br)c2[nH]1`: in assay [2], the inhibition came to 53%. For the molecule `CCCCCc1cc(=O)c2cc(Cl)cc(Br)c2o1`, the inhibition in assay [1] was found to be 9.8%; in assay [3] it was 4.5%.

For the molecule `O=c1cc(CCc2ccccc2)oc2c(Br)cc(Cl)cc12`, the inhibition in assay [2] is 75%. Still for that read-out and setting: in the case of `O=C1c2ccc(Br)cc2S(=O)(=O)N1CCc1cccc([N+](=O)[O-])c1` it was 6.2%. On the same count and under the same terms, to `O=S1(=O)N=C(CCc2ccccc2)Nc2c(Br)cc(Br)cc21` belongs 15%.

As for `CCCCCC1Nc2c(Br)cc(Br)cc2S(=O)(=O)N1` (centres undefined), the inhibition was 4.4% in assay [1], 32% in assay [2] and 5.8% in assay [3]. As to `O=S1(=O)N=C(CCc2ccc(Br)cc2)Nc2c(Br)cc(Br)cc21`, the inhibition in assay [2] turned out to be 10%.

For the molecule `O=C1c2ccc(Br)cc2S(=O)(=O)N1CCc1ccc(O)cc1`, the inhibition stood at 5.2% in assay [1], 12% in assay [2] and 15% in assay [3]. Turning to `CCCCC1=Cc2ccccc2S(=O)(=O)N1`, the inhibition in assay [2] stood at 12%. As to `O=S1(=O)NC(CCc2ccccc2)=Cc2ccc(Br)cc21`, the inhibition in assay [2] is 35%. As to `CCCCCc1cc(=O)c2cc(Cl)cc(Br)c2[nH]1`, in assay [2], the inhibition was determined as 26%.

On to `CCCCC1=Cc2ccc(Br)cc2S(=O)(=O)N1`, for which, in assay [2], the inhibition came to 29%. Consider `O=S1(=O)N=C(CCc2cccc(Br)c2)Nc2c(Br)cc(Br)cc21`, for which the inhibition in assay [1] worked out at 0%; in assay [2], 24%; in assay [3], 3.2%.

Turning to `O=C1c2ccccc2S(=O)(=O)N1CCc1ccccc1`, the inhibition in assay [1] was found to be 14%; in assay [2], 34%; in assay [3], 14%. Take `O=C1c2ccc(Br)cc2S(=O)(=O)N1CCc1cccc(Br)c1`: in assay [2], the inhibition is 15%.
